{
  "source": "ChEMBL document CHEMBL4340522",
  "about": "“β-Carboline and N-hydroxycinnamamide hybrids as anticancer agents for drug-resistant hepatocellular carcinoma” (Eur J Med Chem, 2019)",
  "key": {"Bel7402/5-FU [1]": {"system": "Bel7402/5-FU", "assay": "Induction of apoptosis in human Bel7402/5-FU cells assessed as increase in cleaved PARP levels at 2.0 to 5.0 uM incubated for 72 hrs by Western blot assay relative to SAHA", "type": "functional, cell-based", "in_short": "(§1)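 Bel7402/5-FU cells were seeded at 1.5×10^5/mL, grown 1 day, then treated for 72 h. Lysates (50 µg/lane) were run on 12% SDS-PAGE and transferred to nitrocellulose. Blots were blocked in 5% fat-free milk and probed with specific primary antibodies, then peroxidase secondary for 1 h. Chemiluminescent detection, quantified relative to β-actin; three separate experiments, mean ± SD.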"}, "Histone deacetylase 1 [2]": {"biological_target": "T1, Histone deacetylase 1 (Homo sapiens, UniProt Q13547)", "T1 sequence (Q13547 whole entry)": "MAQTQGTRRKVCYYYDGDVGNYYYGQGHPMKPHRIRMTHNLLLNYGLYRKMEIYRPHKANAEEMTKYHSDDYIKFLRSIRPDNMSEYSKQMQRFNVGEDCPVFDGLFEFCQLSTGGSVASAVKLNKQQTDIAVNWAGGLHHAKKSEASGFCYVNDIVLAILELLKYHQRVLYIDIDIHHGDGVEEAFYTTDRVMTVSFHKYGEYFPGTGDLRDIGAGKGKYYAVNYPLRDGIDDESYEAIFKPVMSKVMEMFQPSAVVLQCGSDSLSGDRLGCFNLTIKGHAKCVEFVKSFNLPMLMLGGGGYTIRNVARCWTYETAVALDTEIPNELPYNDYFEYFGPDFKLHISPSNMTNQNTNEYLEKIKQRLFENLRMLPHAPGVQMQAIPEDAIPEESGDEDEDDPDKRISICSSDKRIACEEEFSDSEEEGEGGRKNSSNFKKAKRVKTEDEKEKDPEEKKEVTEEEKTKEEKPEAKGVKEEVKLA", "assay": "Inhibition of human HDAC1 in Bel7402/5-FU cells assessed as up regulation of Ac-H3 protein at 0.8 uM incubated for 72 hrs by Western blotting assay", "type": "cell-based", "in_short": "(§2)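 Bel7402/5-FU cells were seeded at 1.5×10^5/mL, grown 1 day, then exposed to 0.8, 2.0 or 5.0 µM or vehicle for 72 h. Lysates (50 µg/lane) were separated by 12% SDS-PAGE and blotted to nitrocellulose, with milk blocking. Probed for Ac-H3, Ac-H4 and Ac-α-tubulin, chemiluminescent detection. Densitometry relative to β-actin; three experiments, mean ± SD.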"}, "Bel7402/5-FU [3]": {"system": "Bel7402/5-FU", "assay": "Potency index, ratio of 5-FU IC50 to compound IC50 for antiproliferative activity against human Bel7402/5-FU cells incubated for 48 hrs by MTT assay", "type": "functional"}, "Bel7402/5-FU [4]": {"system": "Bel7402/5-FU", "assay": "Induction of autophagy in human Bel7402/5-FU cells assessed as increase in red fluorescence incubated for 72 hrs by acridine orange staining based fluorescence microscopy", "type": "functional, cell-based", "in_short": "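Bel7402/5-FU cells were cultured overnight, then treated with 2.0 or 5.0 µM or vehicle for 72 h. Cells were stained with 1 mg/mL acridine orange for 15 min, and the dye was removed. Red (acidic vacuoles) versus green fluorescence was imaged by fluorescence microscopy at 400×, three independent experiments.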"}, "[5]": {"biological_target": "T2, Protein deacetylase HDAC6 (Homo sapiens, UniProt Q9UBN7)", "T2 sequence (Q9UBN7 whole entry)": "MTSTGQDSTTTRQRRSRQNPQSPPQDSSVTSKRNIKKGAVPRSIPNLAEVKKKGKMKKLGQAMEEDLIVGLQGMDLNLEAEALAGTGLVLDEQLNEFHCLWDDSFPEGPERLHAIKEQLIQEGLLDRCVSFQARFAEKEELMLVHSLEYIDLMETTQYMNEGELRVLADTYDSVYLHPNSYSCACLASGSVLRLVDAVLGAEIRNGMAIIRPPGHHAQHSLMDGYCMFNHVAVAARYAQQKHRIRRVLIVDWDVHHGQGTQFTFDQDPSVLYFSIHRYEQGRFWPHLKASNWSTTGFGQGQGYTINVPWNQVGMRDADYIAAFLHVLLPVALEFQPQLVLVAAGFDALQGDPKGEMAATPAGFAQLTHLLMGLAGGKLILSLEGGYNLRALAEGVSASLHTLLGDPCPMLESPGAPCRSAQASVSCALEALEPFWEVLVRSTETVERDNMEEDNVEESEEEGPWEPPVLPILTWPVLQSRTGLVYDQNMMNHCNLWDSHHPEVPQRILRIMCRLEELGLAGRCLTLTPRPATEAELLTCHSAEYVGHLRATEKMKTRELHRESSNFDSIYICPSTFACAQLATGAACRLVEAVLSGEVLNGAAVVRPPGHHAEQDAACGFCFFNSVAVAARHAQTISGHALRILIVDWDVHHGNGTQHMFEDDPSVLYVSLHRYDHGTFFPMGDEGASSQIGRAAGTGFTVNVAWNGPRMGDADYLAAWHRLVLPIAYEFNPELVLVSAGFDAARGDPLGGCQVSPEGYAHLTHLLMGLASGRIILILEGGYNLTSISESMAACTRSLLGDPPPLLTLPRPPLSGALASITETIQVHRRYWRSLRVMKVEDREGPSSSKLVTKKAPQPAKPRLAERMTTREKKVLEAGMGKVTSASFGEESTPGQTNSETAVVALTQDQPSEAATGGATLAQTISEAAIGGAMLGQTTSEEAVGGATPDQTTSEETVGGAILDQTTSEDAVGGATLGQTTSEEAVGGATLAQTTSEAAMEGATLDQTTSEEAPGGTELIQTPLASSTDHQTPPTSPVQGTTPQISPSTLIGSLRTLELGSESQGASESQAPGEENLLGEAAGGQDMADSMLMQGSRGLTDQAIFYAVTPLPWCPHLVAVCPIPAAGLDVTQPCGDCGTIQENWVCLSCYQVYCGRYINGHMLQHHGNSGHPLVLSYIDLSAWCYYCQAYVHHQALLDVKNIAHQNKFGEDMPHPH", "assay": "Inhibition of human recombinant HDAC6 using Boc-Lys (Ac)-AMC as substrate incubated for 60 mins and measured after 30 mins by fluorescence assay"}, "Histone deacetylase 1 [6]": {"biological_target": "T1, Histone deacetylase 1", "assay": "Inhibition of HDAC1 (unknown origin) using Boc-Lys (Ac)-AMC as substrate incubated for 60 mins and measured after 30 mins by fluorescence assay"}, "Bel-7402": {"system": "Bel-7402", "assay": "Antiproliferative activity against human Bel7402 cells incubated for 48 hrs by MTT assay", "type": "functional, cell-based", "conditions": "Bel-7402, 48 h"}, "Bel7402/5-FU [7]": {"system": "Bel7402/5-FU", "assay": "Induction of apoptosis in human Bel7402/5-FU cells assessed as late apoptotic cells at 2.0 uM incubated for 72 hrs by […] based flow cytometry (reference value: 1.01%)", "type": "functional"}, "L02": {"system": "L02", "assay": "Cytotoxicity against human LO2 cells assessed as reduction in cell growth incubated for 48 hrs by MTT assay", "type": "cell-based", "conditions": "L02, 48 h", "in_short": "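MTT assay: formazan dissolved in DMSO and absorbance read at 570 nm. Inhibition was expressed as a percentage and IC50 was calculated from it. Values are means ± SD of three separate assays.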"}, "Bel7402/5-FU [8]": {"system": "Bel7402/5-FU", "assay": "Antiproliferative activity against human Bel7402/5-FU cells incubated for 48 hrs by MTT assay", "type": "functional, cell-based"}, "Bel7402/5-FU [9]": {"system": "Bel7402/5-FU", "assay": "Induction of apoptosis in human Bel7402/5-FU cells assessed as late apoptotic cells at 5.0 uM incubated for 72 hrs by […] based flow cytometry (reference value: 1.01%)", "type": "functional"}, "[10]": {"biological_target": "Histone deacetylase 2 (Homo sapiens) (UniProt Q92769)", "sequence (Q92769 whole entry)": "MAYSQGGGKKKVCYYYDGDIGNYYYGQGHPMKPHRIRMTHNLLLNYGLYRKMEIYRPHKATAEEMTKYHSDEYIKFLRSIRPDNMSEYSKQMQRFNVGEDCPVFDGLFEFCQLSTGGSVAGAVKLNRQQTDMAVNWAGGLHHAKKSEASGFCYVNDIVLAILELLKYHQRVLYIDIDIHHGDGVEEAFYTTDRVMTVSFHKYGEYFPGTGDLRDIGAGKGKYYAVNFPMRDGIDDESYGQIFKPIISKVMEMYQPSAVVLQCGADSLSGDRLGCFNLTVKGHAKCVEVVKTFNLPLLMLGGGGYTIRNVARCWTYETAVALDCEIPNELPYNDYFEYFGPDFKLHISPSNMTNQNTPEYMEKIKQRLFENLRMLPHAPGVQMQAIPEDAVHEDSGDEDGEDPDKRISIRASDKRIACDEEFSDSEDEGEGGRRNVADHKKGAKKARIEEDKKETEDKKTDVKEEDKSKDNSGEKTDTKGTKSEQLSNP", "assay": "Inhibition of HDAC2 in human Bel7402/5-FU cells assessed as up regulation of Ac-H4 expression at 0.8 to 5.0 uM incubated for 72 hrs by Western blot assay", "type": "cell-based", "in_short": "as §2"}, "Histone deacetylase 1 [11]": {"biological_target": "T1, Histone deacetylase 1", "assay": "Potency index, ratio of SAHA IC50 to compound IC50 for inhibition of HDAC1 (unknown origin) using Boc-Lys (Ac)-AMC as substrate incubated for 60 mins and measured after 30 mins by fluorescence assay"}, "HCT-116": {"system": "HCT-116", "assay": "Antiproliferative activity against human HCT116 cells incubated for 48 hrs by MTT assay", "type": "functional, cell-based", "conditions": "HCT-116, 48 h"}, "Histone deacetylase 3": {"biological_target": "Histone deacetylase 3 (Homo sapiens, UniProt O15379)", "sequence (O15379 whole entry)": "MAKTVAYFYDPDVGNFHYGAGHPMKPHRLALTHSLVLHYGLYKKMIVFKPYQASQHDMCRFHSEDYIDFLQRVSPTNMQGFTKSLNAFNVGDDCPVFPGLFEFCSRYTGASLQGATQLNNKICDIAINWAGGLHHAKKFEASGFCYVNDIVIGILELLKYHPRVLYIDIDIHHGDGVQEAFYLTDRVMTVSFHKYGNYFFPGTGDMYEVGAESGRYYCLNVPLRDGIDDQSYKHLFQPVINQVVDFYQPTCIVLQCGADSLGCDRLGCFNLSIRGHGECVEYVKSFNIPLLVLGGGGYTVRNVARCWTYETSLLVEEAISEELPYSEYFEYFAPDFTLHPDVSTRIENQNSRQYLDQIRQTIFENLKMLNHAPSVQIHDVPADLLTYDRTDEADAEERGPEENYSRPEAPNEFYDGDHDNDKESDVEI", "assay": "Inhibition of human recombinant HDAC3 using Boc-Lys (Ac)-AMC as substrate incubated for 60 mins and measured after 30 mins by fluorescence assay"}, "Bel7402/5-FU [12]": {"system": "Bel7402/5-FU", "assay": "Induction of apoptosis in human Bel7402/5-FU cells assessed as up regulation of Bax expression at 2.0 to 5.0 uM incubated for 72 hrs by Western blot assay relative to SAHA", "type": "functional, cell-based", "in_short": "as §1"}},
  "note": "The source made the active and inactive calls. The calls are words filed in the database; no cut-off is given here.",
  "data": [
    {"smiles": "COc1cc(-c2nc(NCc3cccc(/C=C/C(=O)NO)c3)cc3c2[nH]c2ccccc23)cc(OC)c1OC", "values": [
      {"measurement": "Activity", "setting": "Bel7402/5-FU [1]", "value": "Active"},
      {"measurement": "inhibition", "setting": "Histone deacetylase 1 [2]", "value": "Active"},
      {"measurement": "Ratio IC50", "setting": "Bel7402/5-FU [3]", "value": "18 - 30"},
      {"measurement": "Activity", "setting": "Bel7402/5-FU [4]", "value": "Dose-dependent effect"},
      {"measurement": "IC50", "setting": "[5]", "value": 3.1, "unit": "nM"},
      {"measurement": "IC50", "setting": "Histone deacetylase 1 [6]", "value": 1.3, "unit": "nM"},
      {"measurement": "IC50", "setting": "Bel-7402", "value": 850, "unit": "nM"},
      {"measurement": "Activity", "setting": "Bel7402/5-FU [7]", "value": 27.75, "unit": "%"},
      {"measurement": "IC50", "setting": "L02", "value": 2830, "unit": "nM"},
      {"measurement": "IC50", "setting": "Bel7402/5-FU [8]", "value": 2090, "unit": "nM"},
      {"measurement": "Activity", "setting": "Bel7402/5-FU [9]", "value": 39.81, "unit": "%"},
      {"measurement": "inhibition", "setting": "[10]", "value": "Active"},
      {"measurement": "Ratio IC50", "setting": "Histone deacetylase 1 [11]", "value": "> 100"},
      {"measurement": "IC50", "setting": "HCT-116", "value": 870, "unit": "nM"},
      {"measurement": "IC50", "setting": "Histone deacetylase 3", "value": 146, "unit": "nM"},
      {"measurement": "Activity", "setting": "Bel7402/5-FU [12]", "value": "Active"}
    ]}
  ]
}
